We go through 1 molecule from PMC4062594 (Nature chemical biology, 2014).

In one assay the test system is MCF10A-NeuNT cells. The assay is described as follows: Cell migration with PTP1B knock-down and re-expression. In kind it is cell-based. The gist of the method:
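MCF10A-NeuNT cells carried doxycycline-inducible control or PTP1B shRNA miRs; doxycycline (500 ng/mL) was added 12 h after seeding and refreshed every 12 h. Cells were transfected 24 h with wild type or L192A/S372P PTP1B, then left untreated or given test compound (1 or 2 μM). Cells were run in Matrigel invasion chambers (8.0 μm pores) for 24–48 h, and migrated cells were Giemsa-stained and counted. Three experiments, in duplicate.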

Another assay deals with T1, PTP1B1-405 (Homo sapiens, UniProt P18031).
T1 sequence (P18031 1-405): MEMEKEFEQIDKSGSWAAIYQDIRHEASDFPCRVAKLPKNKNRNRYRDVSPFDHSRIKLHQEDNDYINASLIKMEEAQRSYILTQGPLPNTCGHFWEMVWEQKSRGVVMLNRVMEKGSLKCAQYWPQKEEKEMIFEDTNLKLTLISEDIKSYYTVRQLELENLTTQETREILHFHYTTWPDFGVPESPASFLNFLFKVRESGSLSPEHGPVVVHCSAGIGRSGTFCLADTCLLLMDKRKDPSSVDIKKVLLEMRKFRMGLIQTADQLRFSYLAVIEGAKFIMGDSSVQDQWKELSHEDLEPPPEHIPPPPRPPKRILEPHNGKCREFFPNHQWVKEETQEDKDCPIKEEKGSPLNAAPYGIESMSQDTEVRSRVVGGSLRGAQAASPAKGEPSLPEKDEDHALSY
The assay can be described thus: Limited proteolysis with trypsin. The conditions noted are these: saturating concentrations of MSI-1436 (5 μM).

In assay [1] the test system is PTP1B V370, S372 and R373 to alanine. The assay is described as follows: PTP assay, alanine point mutants. In kind it is biochemical, human. The conditions noted are these: data not shown.

With `CC(C)[C@@H](CC[C@@H](C)[C@H]1CC[C@H]2[C@@H]3[C@H](O)C[C@H]4C[C@@H](NCCCNCCCCNCCCN)CC[C@]4(C)[C@H]3CC[C@]12C)OS(=O)(=O)O` [MSI-1436, Trodusquemine], the migration result in the assay with MCF10A-NeuNT cells (PTP1B knock-down, reconstituted with PTP1B-L192A/S372P, MSI-1436 1 or 2 μM) is recorded as “no longer sensitive”; in the assay with MCF10A-NeuNT cells (PTP1B knock-down, reconstituted with wild type PTP1B, MSI-1436 1 or 2 μM) it was “remained sensitive to inhibition”; with MCF10A-NeuNT cells (absence of doxycycline (endogenous PTP1B)) it was “attenuated”. For the same molecule, the sensitivity to trypsin entry on PTP1B1-405 was “more trypsin-resistant state”. Moreover, the “effect of alanine mutations on inhibition by MSI-1436” value in assay [1] is given as “did not affect”.
